Reference: ChEMBL document CHEMBL3351346, “Design, synthesis, structure-function relationship, bioconversion, and pharmacokinetic evaluation of ertapenem prodrugs” (J Med Chem, 2014)

What was measured:
Canis familiaris [1] = assay: Oral bioavailability in fasted Beagle dog assessed as assessed as ertapenem and monoetser metabolites level at 10 mg/kg dosed through intraduodenal route by LC-MS/MS method; type: ADME, organism-based, Canis lupus familiaris; details: in vivo
How it was run: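 Total absorption followed intraduodenal dosing with LC-MS/MS of plasma over 8 h. It was calculated as the combined dose-normalized AUC of circulating parent prodrug, ertapenem and two monoesters, divided by dose-normalized AUC of ertapenem given iv. Vehicle was 30% Captisol or 0.5% methylcellulose.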

[2] = Stability in pH 2.0 simulated gastric fluid assessed as compound degradation to beta-lactam ring open products at 1 uM after 60 mins by LC-MS/MS method; type: ADME; details: read-out: Drug degradation
How it was run: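 Incubation was in simulated gastric fluid (SGF, pH 2.0) for 60 min, with loss to the β-lactam ring-opened product measured by LC-MS/MS.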

Canis familiaris [3] = assay: (§1) AUC (0 to 8 hrs) in fasted Beagle dog at 10 mg/kg dosed through intraduodenal route by LC-MS/MS method; type: ADME, organism-based, Canis lupus familiaris, Plasma; design: time < 8 hr, dose 10 mg/kg, route intraduodenal; details: in vivo, other, 8 h
How it was run: (§2)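 Prodrugs were given intraduodenally to bypass stomach acid. Plasma was sampled at intervals over 8 h, and parent prodrug, the two monoester metabolites and ertapenem were quantified by LC-MS/MS. The lower limit of quantitation was 5 nM. AUC(0–8) was used, and it differed from AUC(0–∞) by ±20%. Vehicles were 30% Captisol or 0.5% methylcellulose, as solution or suspension depending on compound.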

[4] = Stability in pH 7.4 phosphate buffer assessed as compound remaining at 50 uM after 3 hrs by LC-MS/MS method; type: physicochemical; details: read-out: Stability
Canis familiaris [5] = assay: AUC (0 to 8 hrs) in fasted Beagle dog assessed as ertapenem level at 10 mg/kg dosed through intraduodenal route by LC-MS/MS method; type: ADME, organism-based, Canis lupus familiaris, Plasma; design: time < 8 hr, dose 10 mg/kg, route intraduodenal; details: in vivo, other; how it was run: as §2
Canis familiaris [6] = assay: Oral bioavailability in fasted Beagle dog assessed as ertapenem level at 10 mg/kg dosed through intraduodenal route by LC-MS/MS method; type: ADME, organism-based, Canis lupus familiaris; details: in vivo
How it was run: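 After intraduodenal dosing, plasma over 8 h was analysed by LC-MS/MS. Bioavailability was calculated as dose-normalized AUC of ertapenem formed from the prodrug divided by dose-normalized AUC of ertapenem dosed iv. Vehicle was 30% Captisol or 0.5% methylcellulose.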

[7] = Stability in human plasma assessed as compound remaining at 50 uM at 37 degC after 60 mins by LC-MS/MS method; type: ADME, cell-free; details: read-out: Stability
How it was run: (§3)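 Prodrugs were incubated in rat or human plasma for 60 min. Disappearance of prodrug and concomitant appearance of ertapenem were followed by LC-MS/MS, and in selected cases monoesters from partial hydrolysis were also monitored. Ertapenem itself was incubated the same way as a control.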

[8] = Stability in pH 6.5 simulated gastrointestinal fluid assessed as compound remaining at 50 uM after 3 hrs by LC-MS/MS method; type: ADME; details: read-out: Stability
How it was run: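 Compounds at 50 μM were incubated in fasted-state simulated intestinal fluid (FaSSIF, pH 6.5) for over 3 h. Percent remaining was determined by LC-MS/MS.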

Canis familiaris [9] = assay: AUC (0 to 8 hrs) in fasted Beagle dog assessed as 8-OH, C-3 ester level at 10 mg/kg dosed through intraduodenal route by LC-MS/MS method; type: ADME, organism-based, Canis lupus familiaris, Plasma; design: time < 8 hr, dose 10 mg/kg, route intraduodenal; details: in vivo, other; how it was run: as §2
[10] = Stability in rat plasma assessed as compound remaining at 50 uM at 37 degC after 60 mins by LC-MS/MS method; type: ADME, cell-free; details: read-out: Stability; how it was run: as §3
[11] = as §1; type: ADME, organism-based, Canis lupus familiaris, Plasma; design: time < 8 hr, dose 10 mg/kg, route intraduodenal; details: Beagle, plasma; how it was run: as §2
Canis familiaris [12] = assay: AUC (0 to 8 hrs) in fasted Beagle dog assessed as 8-OH, benzoate ester level at 10 mg/kg dosed through intraduodenal route by LC-MS/MS method; type: ADME, organism-based, Canis lupus familiaris, Plasma; design: time < 8 hr, dose 10 mg/kg, route intraduodenal; details: in vivo, other; how it was run: as §2

Row | SMILES | F (Canis familiaris [1]) [%] | degraded at 1 h, 1 µM [2] [%] | AUC (Canis familiaris [3]) [µM·h] | remaining at 3 h, 50 µM [4] [%] | AUC (Canis familiaris [5]) [µM·h] | F (Canis familiaris [6]) [%] | remaining at 1 h, 50 µM [7] [%] | remaining at 3 h, 50 µM [8] [%] | AUC (Canis familiaris [3]; BLD = below limit of detection) | AUC (Canis familiaris [9]; BLD = below limit of detection) | remaining at 1 h, 50 µM [10] [%] | AUC(0-t) at 8 h [11] [µM·h] | AUC (Canis familiaris [12]) [µM·h] | AUC (Canis familiaris [9]) [µM·h]
1 | C[C@@H](O)[C@H]1C(=O)N2C3=C(S[C@@H]4CN[C@@H](C4)C(=O)Nc4cccc(c4)C(=O)OCCCOC3=O)[C@H](C)[C@H]12 | 0.7 | > 25 | 0.1 | > 95 | 0.4 | 0.5 | 34 | > 95 | – | – | – | – | – | –
2 | CCC(=O)OCOC(=O)C1=C(S[C@@H]2CN[C@H](C(=O)Nc3cccc(C(=O)OCOC(=O)CC)c3)C2)[C@H](C)[C@@H]2[C@@H]([C@@H](C)O)C(=O)N12 | 2.9 | > 25 | – | > 95 | 1.6 | 2.9 | 0 | > 95 | BLD | BLD | 0 | – | – | –
3 | CCCOC(=O)C1=C(S[C@@H]2CN[C@H](C(=O)Nc3cccc(C(=O)OCCC)c3)C2)[C@H](C)[C@@H]2[C@@H]([C@@H](C)O)C(=O)N12 | 11 | > 25 | – | > 95 | 7.3 | 9.8 | 7 | > 95 | – | – | 0 | 1 | – | –
4 | CCCCCCCCCCCCCCCCOC(=O)C1=C(S[C@@H]2CN[C@H](C(=O)Nc3cccc(C(=O)OCCCCCCCCCCCCCCCC)c3)C2)[C@H](C)[C@@H]2[C@@H]([C@@H](C)O)C(=O)N12 | – | > 25 | – | > 95 | – | – | 89 | > 95 | – | – | 89 | – | – | –
5 | C[C@@H](O)[C@H]1C(=O)N2C(C(=O)OCC(F)(F)F)=C(S[C@@H]3CN[C@H](C(=O)Nc4cccc(C(=O)O)c4)C3)[C@H](C)[C@H]12 | – | > 25 | – | > 95 | – | – | 80 | > 95 | – | – | 7 | – | – | –
6 | CCOC(=O)C1=C(S[C@@H]2CN[C@H](C(=O)Nc3cccc(C(=O)OCC)c3)C2)[C@H](C)[C@@H]2[C@@H]([C@@H](C)OC(=O)CC)C(=O)N12 | 20.2 | > 25 | – | > 95 | 9.1 | 12.6 | 22 | > 95 | BLD | – | 0 | – | 1.6 | 1.3
7 | CCOC(=O)C1=C(S[C@@H]2CN[C@H](C(=O)Nc3cccc(C(=O)OCC)c3)C2)[C@H](C)[C@@H]2[C@@H]([C@@H](C)OC(=O)[C@@H](N)C(C)C)C(=O)N12 | 14.9 | > 25 | – | > 95 | 6.5 | 9.7 | 38 | > 95 | BLD | – | 0 | – | 1 | 0.9
8 | CCOC(=O)C1=C(S[C@H]2C[C@@H](C(=O)Nc3cccc(C(=O)OCC)c3)N(Cc3oc(=O)oc3C)C2)[C@H](C)[C@@H]2[C@@H]([C@@H](C)O)C(=O)N12 | – | > 25 | – | > 95 | – | – | 19 | > 95 | – | – | 0 | – | – | –
9 | C[C@@H](O)[C@H]1C(=O)N2C3=C(S[C@@H]4CN[C@@H](C4)C(=O)Nc4cccc(c4)C(=O)OCCCCOC3=O)[C@H](C)[C@H]12 | – | > 25 | – | > 95 | – | – | 4 | > 95 | – | – | 0 | – | – | –
10 | C[C@@H](O)[C@H]1C(=O)N2C3=C(S[C@@H]4CN[C@@H](C4)C(=O)Nc4cccc(c4)C(=O)OC/C=C\COC3=O)[C@H](C)[C@H]12 | – | > 25 | – | > 95 | – | – | 21 | > 95 | – | – | 0 | – | – | –
11 | C[C@@H](O)[C@H]1C(=O)N2C3=C(S[C@@H]4CN[C@@H](C4)C(=O)Nc4cccc(c4)C(=O)OCc4oc(=O)oc4COC3=O)[C@H](C)[C@H]12 | 1 | > 25 | – | > 95 | 0.7 | 1 | 0 | > 95 | BLD | – | 0 | – | – | –
12 | Cc1oc(=O)oc1COC(=O)N1C[C@@H]2C[C@H]1C(=O)Nc1cccc(c1)C(=O)OC/C=C\COC(=O)C1=C(S2)[C@H](C)[C@@H]2[C@@H]([C@@H](C)O)C(=O)N12 | – | > 25 | – | > 95 | – | – | 20 | > 95 | – | – | 0 | – | – | –
13 | Cc1oc(=O)oc1COC(=O)N1C[C@@H]2C[C@H]1C(=O)Nc1cccc(c1)C(=O)OC/C=C/COC(=O)C1=C(S2)[C@H](C)[C@@H]2[C@@H]([C@@H](C)O)C(=O)N12 | – | > 25 | – | > 95 | – | – | 17 | > 95 | – | – | 0 | – | – | –
14 | Cc1oc(=O)oc1COC(=O)N1C[C@@H]2C[C@H]1C(=O)Nc1cccc(c1)C(=O)OCc1oc(=O)oc1COC(=O)C1=C(S2)[C@H](C)[C@@H]2[C@@H]([C@@H](C)O)C(=O)N12 | – | > 25 | – | > 95 | – | – | 0 | > 95 | – | – | 0 | – | – | –
15 | C[C@@H](O)[C@H]1C(=O)N2C3=C(S[C@@H]4CN[C@@H](C4)C(=O)Nc4cccc(c4)C(=O)OCOCOC3=O)[C@H](C)[C@H]12 | – | > 25 | – | > 95 | – | – | 60 | > 95 | – | – | 0 | – | – | –
16 | CCOC(=O)C1=C(S[C@H]2C[C@@H](C(=O)Nc3cccc(C(=O)OCC)c3)N(C(=O)OCc3oc(=O)oc3C)C2)[C@H](C)[C@@H]2[C@@H]([C@@H](C)O)C(=O)N12 | 14.4 | > 25 | – | > 95 | 3.4 | 6.4 | 9 | > 95 | BLD | – | 0 | – | 3.1 | 0.7
